Reference: PMC12638245 (Nature Metabolism, 2025)

How the values were obtained:
ChREBP = conditions: G3P added to HEK293T cells expressing ChREBP and MLX; cited from earlier work
[1] = test system: hepatic G3P, hexose phosphates, pentose phosphates; experiment: Targeted LC-MS metabolomics of mouse liver; format: in vivo
Procedure, shortened: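 Freeze-clamped liver powder (2.0 mg) spiked with 13C3-G3P (2.28 µM final) or a 13C yeast extract internal standard (hexose/pentose phosphates). Boiling 25% 10 mM HEPES/75% ethanol extraction, 55 °C 5 min, sonication, spin at 16,100g, dried, diluted 20-fold. Ion-pair reversed-phase UHPLC (tributylamine/acetic acid, methanol gradient), negative-mode targeted MS2. G3P and hexose phosphates quantified; pentose phosphates relative only.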

circulating FGF21 = experiment: Serum FGF21 ELISA in mice given 5%; format: in vivo, mouse; conditions: mice of each genotype, 5% (w/v) glycerol in drinking water for 2 days, vs water
Procedure, shortened: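 Mice aged 8–16 weeks, single-housed for 2 days on chow with water or 5% (w/v) glycerol. Blood taken at decapitation; serum spun 8,000g, 10 min, 4 °C. Sandwich ELISA: samples 2 h at room temperature, HRP-conjugated anti-FGF21 2 h, substrate 30 min, read at 450 nm with 570 nm correction. Haemolysed samples excluded; genotype-blinded analysis; two-way ANOVA with Tukey.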

[2] = test system: hepatic ChREBP transcription programme; format: in vivo, mouse; conditions: liver
Procedure, shortened: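 Mice aged 8–16 weeks, single-housed on chow with water or 5% (w/v) glycerol as the only drink for 2 days. Livers freeze-clamped in liquid nitrogen. RNA from 20 mg liver, DNase-treated, RIN >5.0; libraries from 150 ng RNA. Paired-end 150 bp sequencing, >20 million read pairs per sample. HTSeq counts, TMM normalisation in edgeR, GLMs with sequencing batch as covariate.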

[3] = genotype and/or addition of glycerol

Row | Compound | protection of ChREBP from thermal precipitation (ChREBP) | hepatic concentrations of hexose phosphates [1, 3] | relative levels of pentose phosphates in liver [1, 3] | hepatic G3P level ([1]; glycerol-exposed male mice, each of the four genotypes, vs water) | circulating FGF21 (circulating FGF21) | induction of ChREBP transcripts by glycerol ([2]; Slc25a13-/- Gpd2-/- double mutant) | Srebf1 expression ([2]; addition of glycerol) | induction of ChREBPα transcript by glycerol ([2]; wild-type and single mutant strains)
1 | O=P(O)(O)OCC(O)CO (centres unmarked) [G3P, glycerol-3-phosphate] | protected ChREBP from thermal precipitation | – | – | – | – | – | – | –
2 | OCC(O)CO [glycerol] | – | not altered | unaffected | tended to be higher | significantly elevated circulating FGF21 | no further induction | unaffected | two- to threefold
